Reference: publication PMC3464052 (Journal of medicinal chemistry, 2012)
Where two headings read alike, the source gives them in different places.

Columns and labels:
[1] = target: T1, human α4β2-nAChRs (Homo sapiens, UniProt P17787+P43681); conditions: cited from earlier work
[2] = tested on: mice; experiment: SmartCube automated behavioral signature; type: in vivo, mouse; conditions: i.p., 15 min before testing
[3] = 1 h incubation, starting concentration 1 μM; ref [16]; cited from earlier work
[4] = target: Ct-AChBP (Capitella teleta, UniProt I6L8L2); experiment: biochemical; type: binding
[5] = tested on: mice; experiment: Mouse forced swim test; type: in vivo
[6] = target: T1, human α4β2-nAChRs; experiment: 86Rb+ ion flux assay, SH-EP1 cells; type: cell-based; conditions: mixture of HS and LS α4β2-nAChRs
Outline: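 Human α4β2-nAChRs stably expressed in SH-EP1 cells, as a mixture of high- and low-sensitivity forms. Agonist responses are expressed relative to a maximally efficacious concentration of the full agonist carbamylcholine. Inactivation of function is measured after a 10 min pre-exposure to test compound. Concentration-response curves are fitted by semi-logarithmic nonlinear regression.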

[7] = Liver microsome stability, dog; type: in vitro ADME; conditions: dog liver microsomes, 1 h, 2 μM
[8] = Liver microsome stability, rat; type: in vitro ADME; conditions: rat liver microsomes, 1 h, 2 μM
[9] = Liver microsome stability, human; type: in vitro ADME; conditions: human liver microsomes, 1 h, 2 μM
[10] = Liver microsome stability, mouse; type: in vitro ADME; conditions: mouse liver microsomes, 1 h, 2 μM
[11] = target: α4β2-nAChR (Rattus norvegicus, UniProt P09483+P12390); experiment: [3H]epibatidine binding competition, heterologously expressed α4β2-nAChR; conditions: from Ki values
[12] = intraperitoneally, 3 or 10 mg/kg

CN1CCC[C@H]1c1cccnc1 [compound 1, nicotine, reference compound]
Agonism Hill slope [1]: 1.0±0.1
Inactivation Hill Slope [1]: −0.8±0.09

OCC[C@H]1C[C@@H]1c1cncc(OC[C@@H]2CCN2)c1 [compound 5]
SmartCube behavioral signature [2]: signature of activity suggesting potential antidepressant-like effect
Agonism Efficacy at HS ([1]; HS α4β2-nAChR, extrapolated using sazetidine-A as full agonist, ref [16]): 92±6%
Inactivation Efficacy ([1]; mixture of HS and LS, ref [16]): 62±1%
Agonism Hill slope ([1]; ref [16]): 1.0±0.4
Inactivation Hill Slope ([1]; ref [16]): −1.4±0.2

CNC(=O)OCC[C@H]1C[C@@H]1c1cncc(OC[C@@H]2CCN2)c1 [compound 6]
tested compound remained unchanged [3]: 98%
SmartCube behavioral signature [2]: signature of activity suggesting potential antidepressant-like effect
Ki [4]: 22 ± 3 nM

CC[C@H]1C[C@@H]1c1cncc(OC[C@@H]2CCN2)c1.O=C(O)C(F)(F)F [compound 10, 3-[(2(S)-Azetidinyl)methoxy]-5-((1S,2S)-2-ethylcyclopropyl)pyridine Trifluoroacetate]
SmartCube behavioral signature [2]: signature of activity suggesting potential antidepressant-like effect
effect in the forced swim test [5, 12]: no significant effect
Agonism Hill slope [6]: 1.1±0.2
Inactivation Hill Slope [6]: −1.1±0.3

FCC[C@H]1C[C@@H]1c1cncc(OC[C@@H]2CCN2)c1.O=C(O)C(F)(F)F [compound 12, 3-[(2(S)-Azetidinyl)methoxy]-5-[(1S,2R)-2-(2-fluoroethyl)cyclopropyl]pyridine Trifluoroacetate]
compound remained unchanged [7]: no less than 98%
SmartCube behavioral signature [2]: signature of activity suggesting potential antidepressant-like effect
effect in the forced swim test ([5]; intraperitoneally or orally): antidepressant-like effect
minimal dose with significant reduction in immobility ([5]; intraperitoneally or orally): 3 mg/kg
compound remained unchanged [8]: no less than 98%
Agonism Hill slope [6]: 1.3±0.5
Inactivation Hill Slope [6]: −1.2±0.4
compound remained unchanged [9]: no less than 98%
compound remained unchanged [10]: no less than 98%
selectivity for α4β2- over α3β4-nAChRs [11]: greater than 16000 fold

FC(F)C[C@H]1C[C@@H]1c1cncc(OC[C@@H]2CCN2)c1.O=C(O)C(F)(F)F [compound 13, 3-[(2(S)-Azetidinyl)methoxy]-5-[(1S,2R)-2-(2,2-difluoroethyl)cyclopropyl]pyridine Trifluoroacetate]
SmartCube behavioral signature [2]: signature of activity suggesting potential antidepressant-like effect
effect in the forced swim test [5, 12]: no significant effect
Agonism Hill slope [6]: 1.4±0.4
Inactivation Hill Slope [6]: −1.1±0.3
selectivity for α4β2- over α3β4-nAChRs [11]: greater than 16000 fold

CN[C@H]1CC[C@@H](c2ccc(Cl)c(Cl)c2)c2ccccc21 [sertraline, reference compound]
effect on immobility in the forced swim test ([5]; positive control, 20 mg/kg): expected decrease in immobility
